Assay results from different studies.
Lines come from different studies, so protocols differ.
Target: Sodium-dependent serotonin transporter (SLC6A4, Homo sapiens, UniProt P31645)

The inhibition of `COc1ccc(-n2nc(OCCCN3CCCCC3)ccc2=O)cc1` is reported as 43.6% (ligand displacement; 1 µM).
`COc1cc(NC(C)=O)c(Cl)cc1C(=O)Nc1nccs1` has an inhibition of -12.3% (cell-free assay; 10 µM).
For `CN(C)CCCN1c2ccccc2CCc2ccccc21`, the inhibition was 19.6% (transporter uptake, inhibitor, radiometric; COS-7; 4 nM).
For `O=C(c1ccc(Cl)cc1)N(Cc1ccccc1)C1CCCCC1`, the inhibition was -7.1% (cell-free assay; 10 µM).
With `CCN(Cc1ccccc1C(F)(F)F)C(=O)C1CCN(S(=O)(=O)c2ccc3[nH]ncc3c2)CC1` the inhibition was 2% (ligand displacement, radioligand; 10 µM).
For `CCCNc1nc2ccccc2n1Cc1ccc(Cl)cc1`, the inhibition was -8.27% (ligand displacement; 10 µM).
For `CN1CCN(CCCOc2ccc(=O)n(-c3ccc(Cl)c(Cl)c3)n2)CC1`, the inhibition was 21.7% (ligand displacement; 1 µM).
With `O=C1N=C(N2CCCCN2)S/C1=C\c1ccc(F)cc1O` the inhibition was less than 10% (ligand displacement, radioligand; 10 µM).
`CCN(CC)c1ccc(C2Nc3ccc(C(=O)c4ccccc4)cc3NC3=C2C(=O)CC(C)(C)C3)cc1` (stereo not shown) has an inhibition of 57% (ligand displacement, radioligand; 10 µM).
`N#Cc1cc(Cn2c(N3CCCC3)nc3ccccc32)ccc1F` gave an inhibition of -16.9% (ligand displacement; 10 µM).
